Measurements reported in ChEMBL document CHEMBL1123846, “Chemical differentiating agents. Differentiation of HL-60 cells by hexamethylenebis[acetamide] analogues” (1987).

Legend:
[1] = system: HL-60; test: Percent of viability for HL-60 cells was determined by dividing number of viable differentiated cells by total number of viable cells, at concentration of 2.5 mM; format: functional, Homo sapiens
Outline: (§1)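 HL-60 cultures were seeded at 2×10^5/mL with agent added from ethanol or Me2SO, final Me2SO up to 77 mM, and harvested on day 4. Total cells were counted on a Coulter counter, and the viable fraction of total cells was determined by trypan blue exclusion.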

[2] = system: HL-60; test: Percent of viability for HL-60 cells was determined by dividing number of viable differentiated cells by total number of viable cells, at concentration of 3.0 mM; format: functional, Homo sapiens; outline: as §1
[3] = system: HL-60; test: Differentiation studies was conducted with the HL-60 human myeloid leukemia cell line and Total cells were counted with a Coulter counter, at a concentration of 2.5 mM; format: functional
Outline: (§2)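 HL-60 cells seeded at 2×10^5/mL with test agent added from ethanol or Me2SO stock; final Me2SO no more than 77 mM. Total cells counted on a Coulter counter on day 4.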

[4] = system: HL-60; test: Differentiation studies was conducted with the HL-60 human myeloid leukemia cell line and Total cells were counted with a Coulter counter, at a concentration of 3.0 mM; format: functional; outline: as §2
[5] = system: HL-60; test: Differentiation studies was conducted with the HL-60 human myeloid leukemia cell line and total cells were counted with a Coulter counter, at a concentration of 1.0 mM; format: functional; outline: as §2
[6] = system: HL-60; test: Percent of differentiated in HL-60 cells was determined by dividing number of viable differentiated cells by total number of viable cells, at a concentration of 3.0 mM; format: functional, Homo sapiens
Outline: (§3)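 HL-60 cells started at 2×10^5/mL and counted on day 4. Test agents were added from ethanol or Me2SO, with final Me2SO at most 77 mM. Differentiation was scored by formazan production, which requires superoxide from living cells. % D is the number of viable differentiated cells divided by the total number of viable cells.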

[7] = system: HL-60; test: Percent of differentiated in HL-60 cells was determined by dividing number of viable differentiated cells by total number of viable cells, at a concentration of 1.0 mM; format: functional, Homo sapiens; outline: as §3
[8] = system: HL-60; test: Percent of differentiated in HL-60 cells was determined by dividing number of viable differentiated cells by total number of viable cells, at a concentration of 2.0 mM; format: functional, Homo sapiens; outline: as §3
[9] = system: HL-60; test: Percent of differentiated in HL-60 cells was determined by dividing number of viable differentiated cells by total number of viable cells, at a concentration of 2.5 mM; format: functional, Homo sapiens; outline: as §3
[10] = system: HL-60; test: Percent of viability for HL-60 cells was determined by dividing number of viable differentiated cells by total number of viable cells, at concentration of 1.0 mM; format: functional, Homo sapiens; outline: as §1
[11] = system: HL-60; test: Percent of viability for HL-60 cells was determined by dividing number of viable differentiated cells by total number of viable cells, at concentration of 2.0 mM; format: functional, Homo sapiens; outline: as §1
[12] = system: HL-60; test: Differentiation studies was conducted with the HL-60 human myeloid leukemia cell line and total cells were counted with a Coulter counter, at a concentration of 2.0 mM; format: functional; outline: as §2
[13] = system: HL-60; test: Percent of differentiated HL-60 cells was determined by dividing number of viable differentiated cells by total number of viable cells, at a concentration of 0.1 mM; format: functional, Homo sapiens; outline: as §3
[14] = system: HL-60; test: Percent of differentiated HL-60 cells was determined by dividing number of viable differentiated cells by total number of viable cells, at a concentration of 0.3 mM; format: functional, Homo sapiens; outline: as §3
[15] = system: HL-60; test: Percent of differentiated HL-60 cells was determined by dividing number of viable differentiated cells by total number of viable cells, at a concentration of 0.4 mM; format: functional, Homo sapiens; outline: as §3
[16] = system: HL-60; test: Percent of differentiated HL-60 cells was determined by dividing number of viable differentiated cells by total number of viable cells, at a concentration of 0.5 mM; format: functional, Homo sapiens; outline: as §3
[17] = system: HL-60; test: Percent of viability for HL-60 cells was determined by dividing number of viable differentiated cells by total number of viable cells, at concentration of 0.1 mM; format: functional, Homo sapiens; outline: as §1
[18] = system: HL-60; test: Percent of viability for HL-60 cells was determined by dividing number of viable differentiated cells by total number of viable cells, at concentration of 0.3 mM; format: functional, Homo sapiens; outline: as §1
[19] = system: HL-60; test: Percent of viability for HL-60 cells was determined by dividing number of viable differentiated cells by total number of viable cells, at concentration of 0.4 mM; format: functional, Homo sapiens; outline: as §1
[20] = system: HL-60; test: Percent of viability for HL-60 cells was determined by dividing number of viable differentiated cells by total number of viable cells, at concentration of 0.5 mM; format: functional, Homo sapiens; outline: as §1
[21] = system: HL-60; test: Differentiation studies was conducted with the HL-60 human myeloid leukemia cell line andTotal cells were counted with a Coulter counter, at a concentration of 0.3 mM; format: functional; outline: as §2
[22] = system: HL-60; test: Differentiation studies was conducted with the HL-60 human myeloid leukemia cell line andTotal cells were counted with a Coulter counter, at a concentration of 0.4 mM; format: functional; outline: as §2
[23] = system: HL-60; test: Differentiation studies was conducted with the HL-60 human myeloid leukemia cell line andTotal cells were counted with a Coulter counter, at a concentration of 0.5 mM; format: functional; outline: as §2
[24] = system: HL-60; test: Differentiation studies was conducted with the HL-60 human myeloid leukemia cell line and total cells were counted with a Coulter counter, at a concentration of 0.1 mM; format: functional; outline: as §2
[25] = system: HL-60; test: Percent of differentiated HL-60 cells was determined by dividing number of viable differentiated cells by total number of viable cells, at a concentration of 1.0 mM; format: functional, Homo sapiens; outline: as §3
[26] = system: HL-60; test: Percent of differentiated HL-60 cells was determined by dividing number of viable differentiated cells by total number of viable cells, at a concentration of 2.0 mM; format: functional, Homo sapiens; outline: as §3
[27] = system: HL-60; test: Percent of differentiated HL-60 cells was determined by dividing number of viable differentiated cells by total number of viable cells, at a concentration of 2.5 mM; format: functional, Homo sapiens; outline: as §3
[28] = system: HL-60; test: Percent of differentiated HL-60 cells was determined by dividing number of viable differentiated cells by total number of viable cells, at a concentration of 3.0 mM; format: functional, Homo sapiens; outline: as §3
[29] = system: HL-60; test: Percent of differentiated HL-60 cells was determined by dividing number of viable differentiated cells by total number of viable cells, at a concentration of 1.5 mM; format: functional, Homo sapiens; outline: as §3
[30] = system: HL-60; test: Differentiation studies was conducted with the HL-60 human myeloid leukemia cell line and Total cells were counted with a Coulter counter, at a concentration of 1.5 mM; format: functional; outline: as §2
[31] = system: HL-60; test: Differentiation studies was conducted with the HL-60 human myeloid leukemia cell line and Total cells were counted with a Coulter counter, at a concentration of 2.0 mM (number of experiments = 1); format: functional; outline: as §2
[32] = system: HL-60; test: Percent of viability for HL-60 cells was determined by dividing number of viable differentiated cells by total number of viable cells, at concentration of 1.5 mM; format: functional, Homo sapiens; outline: as §1
[33] = system: HL-60; test: Percent of viability for HL-60 cells was determined by dividing number of viable differentiated cells by total number of viable cells, at concentration of 4.0 mM; format: functional, Homo sapiens; outline: as §1
[34] = system: HL-60; test: Differentiation studies was conducted with the HL-60 human myeloid leukemia cell line and Total cells were counted with a Coulter counter, at a concentration of 4.0 mM; format: functional; outline: as §2
[35] = system: HL-60; test: Percent of differentiated HL-60 cells was determined by dividing number of viable differentiated cells by total number of viable cells, at a concentration of 4.0 mM; format: functional, Homo sapiens; outline: as §3
[36] = system: HL-60; test: Percent of viability for HL-60 cells was determined by dividing number of viable differentiated cells by total number of viable cells, at concentration of 38 mM; format: functional, Homo sapiens; outline: as §1
[37] = system: HL-60; test: Percent of viability for HL-60 cells was determined by dividing number of viable differentiated cells by total number of viable cells, at concentration of 64 mM; format: functional, Homo sapiens; outline: as §1
[38] = system: HL-60; test: Percent of viability for HL-60 cells was determined by dividing number of viable differentiated cells by total number of viable cells, at concentration of 77 mM; format: functional, Homo sapiens; outline: as §1
[39] = system: HL-60; test: Differentiation studies was conducted with the HL-60 human myeloid leukemia cell line and Total cells were counted with a Coulter counter, at a concentration of 64 mM; format: functional; outline: as §2
[40] = system: HL-60; test: Differentiation studies was conducted with the HL-60 human myeloid leukemia cell line and Total cells were counted with a Coulter counter, at a concentration of 77 mM; format: functional; outline: as §2
[41] = system: HL-60; test: Percent of differentiated HL-60 cells was determined by dividing number of viable differentiated cells by total number of viable cells, at a concentration of 77 mM; format: functional, Homo sapiens; outline: as §3
[42] = system: HL-60; test: Percent of differentiated HL-60 cells was determined by dividing number of viable differentiated cells by total number of viable cells, at a concentration of 38 mM; format: functional, Homo sapiens; outline: as §3
[43] = system: HL-60; test: Percent of differentiated HL-60 cells was determined by dividing number of viable differentiated cells by total number of viable cells, at a concentration of 64 mM; format: functional, Homo sapiens; outline: as §3
[44] = system: HL-60; test: Differentiation studies was conducted with the HL-60 human myeloid leukemia cell line and total cells were counted with a Coulter counter, at a concentration of 38 mM; format: functional; outline: as §2

SMILES: O=C1CCCCN1CCCCCCN1CCCCC1=O
- V [1]: 62%
- V [2]: 25%
- Total cells [3]: 680000 mL
- Total cells [4]: 370000 mL
- Total cells [5]: 830000 mL
- D [6]: 87%
- D [7]: 12%
- D [8]: 40%
- D [9]: 72%
- V [10]: 87%
- V [11]: 65%
- Total cells [12]: 760000 mL

SMILES: CC1(C)NC(=O)N(CCCCCCN2C(=O)NC(C)(C)C2=O)C1=O
- D [13]: 9%
- D [14]: 26%
- D [15]: 45%
- D [16]: 76%
- V [17]: 96%
- V [18]: 82%
- V [19]: 53%
- V [20]: 43%
- Total cells [21]: 480000 mL
- Total cells [22]: 420000 mL
- Total cells [23]: 310000 mL
- Total cells [24]: 870000 mL

SMILES: CC(=O)N(C)CCCCCCN(C)C(C)=O
- D [25]: 10%
- D [26]: 74%
- V [1]: 32%
- V [2]: 30%
- Total cells [3]: 510000 mL
- Total cells [4]: 420000 mL
- Total cells [5]: 1.12e+06 mL
- D [27]: 93%
- D [28]: 94%
- V [10]: 90%
- V [11]: 57%
- Total cells [12]: 700000 mL

SMILES: CC(=O)N(CCCCCCN(C(C)=O)C(C)=O)C(C)=O
- V [1]: 51%
- V [2]: 45%
- Total cells [3]: 480000 mL
- Total cells [4]: 300000 mL
- D [6]: 80%
- D [8]: 65%
- D [9]: 76%
- V [11]: 71%
- Total cells [12]: 530000 mL

SMILES: CC(=O)NCCCCCC(=O)N(C)C
- D [25]: 24%
- D [29]: 13%
- D [26]: 12%
- Total cells [30]: 1.07e+06 mL
- Total cells [31]: 940000 mL
- Total cells [5]: 700000 mL
- V [10]: 85%
- V [32]: 78%
- V [11]: 82%

SMILES: CNC(=O)CCCCCNC(C)=O
- V [2]: 72%
- V [33]: 56%
- Total cells [4]: 680000 mL
- Total cells [34]: 690000 mL
- D [28]: 40%
- D [35]: 71%

SMILES: C[S+](C)[O-] [DIMETHYL SULFOXIDE]
- V [36]: 97%
- V [37]: 96%
- V [38]: 94%
- Total cells [39]: 980000 cells/mL
- Total cells [40]: 930000 cells/mL
- D [41]: 6%
- D [42]: 6%
- D [43]: 9%
- Total cells [44]: 970000 cells/mL

SMILES: CC(=O)NCCCCCCNC(C)=O [HEXAMETHYLENEBISACETAMIDE]
- D [26]: 32%
- V [2]: 68%
- V [33]: 29%
- Total cells [4]: 520000 mL
- Total cells [34]: 390000 mL
- D [28]: 59%
- D [35]: 84%
- V [11]: 74%
- Total cells [12]: 690000 mL
